{"source": "paper PMC2115016", "about": "(The Journal of Cell Biology, 1988)", "key": {"[1]": {"test_system": "chick embryo dorsal root ganglia (DRG)", "assay_type": "cell-based", "settings": "for Inhibition of neurite outgrowth on fibronectin by CS peptide: Table IV, 1 mg/ml peptide, BSA background subtracted"}, "[2]": {"test_system": "B16-F10 murine melanoma cells", "settings": "melanoma cell system; cited from earlier work"}, "[3]": {"test_system": "chick embryo dorsal root ganglia (DRG)", "experiment": "Neurite outgrowth of explanted ganglia on substrate-adsorbed ligands", "assay_type": "cell-based", "how_it_was_run": "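Ligands in Dulbecco's PBS were adsorbed to wells (60 min, RT), then blocked with 10 mg/ml heat-denatured BSA (30 min, RT). For co-coating, the fragment went on first, then the CS-IgG conjugate, 60 min each. Lumbosacral DRG from 10-12-d chick embryos were cultured overnight at 37°C in Ham's F12 with 2 mM glutamine, antibiotics and 20 ng/ml 7S-NGF. After glutaraldehyde fixation, radius was read at four 90° positions with a calibrated eyepiece, 6-10 ganglia per point.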"}, "chick embryo fibroblasts": {"test_system": "chick embryo fibroblasts", "experiment": "Adhesion and spreading of chick embryo fibroblasts on coated substrates", "assay_type": "cell-based", "settings": "control experiment"}}, "data": [{"substance": "DELPQLVTLPHPNLHGPEILDVPST [CS1]", "values": [{"measurement": "Inhibition of neurite outgrowth on fibronectin by CS peptide", "setting": "[1]; 20 μg/ml fibronectin", "value": 32, "unit": "%"}, {"measurement": "Inhibition of fibronectin-mediated neurite extension", "setting": "[1]; five independent experiments", "value": "25-30%"}, {"measurement": "Activity relative to fibronectin on a molar basis, fold less active", "setting": "[2]", "value": 2.5, "unit": "fold"}]}, {"substance": "FRRTTPPTTATPIRHRPRPYPPNVGEE [CS4]", "values": [{"measurement": "Further inhibition when coincubated with mAb 333 (300 μg/ml)", "setting": "[1]; Fig. 6, 20 μg/ml fibronectin, CS4 1 mg/ml, compared with mAb 333 alone", "value": "no further inhibitory activity"}]}, {"substance": "Fibronectin", "values": [{"measurement": "Relative activity", "setting": "[3]; Table I, relative to activity of fibronectin after subtraction of the background due to IgG", "value": 100, "unit": "%"}, {"measurement": "Adhesion / spreading of chick embryo fibroblasts on substrate", "setting": "chick embryo fibroblasts", "value": "adhere equally well"}]}, {"substance": "LPGTSGQQPSVGQQMIFEEHGFRR [CS3]", "values": [{"measurement": "Inhibition of neurite outgrowth on fibronectin by CS peptide", "setting": "[1]; 20 μg/ml fibronectin", "value": 11, "unit": "%"}]}, {"substance": "Nerve growth factor [reference compound]", "values": [{"measurement": "Effect on fibronectin-mediated neurite extension", "setting": "[3]; control experiment, medium supplement 20 ng/ml", "value": "no detectable effect"}]}]}
